# Assay outcomes deposited in PubChem by SRMLSC.
# This excerpt belongs to a sample that is enriched for hits.
# HUVEC prolif 384: inhibitors of HUVEC proliferation, primary screen, cell-based, 384-well. CellTiter-Glo luminescence, 72 h; stronger effect = lower value. 86,000 tested, 1.1% active. viability, % at 10 µM (by protocol);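 active = viability at or below 30%; inactive = viability above 30%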;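 also: 100% = median luminescence of DMSO-only cell control wells on each plate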
# HCT116 bCat-KO: primary screen for growth suppressors in beta-catenin knockout HCT116 cells (colon tumor, human); HCT116 beta-catenin knockout viability, CellTiter-Glo, 60 h; stronger effect = lower value; viability, % at 10 µM; 140,000 tested, 1.5% active;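 active = viability at or under a set limit, the compound median less 4 SD, cut at about 6% in these data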;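 also: 0% = Hyamine 1622 control at 20 µM and 100% = untreated cell control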
# HCT116 PTEN-null: growth suppression of PTEN-null HCT116, primary screen, cell-based, CellTiter-Glo. 140,000 tested, 1.2% active. HCT116 PTEN-null viability, 60 h; stronger effect = lower value. viability, % at 10 µM;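 active = viability at or below a set limit, 4 SD under the median of all tested compounds, cut at about 3.7% in these data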;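 also: PTEN knockout HCT116 line with beta catenin targeted HCT116 as companion control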
# H69AR growth 86K: proliferation blockers of H69AR lung cancer cells, primary screen, cell-based, human, 86K library; H69AR lung tumor viability, ATP luminescence, 72 h; stronger effect = lower value; viability, % at 10 µM; 85,000 tested, 6% active; AID 598, 2007;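 active = viability at or below 40%; inactive = viability above 40%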;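 also: multidrug resistant small cell line overexpressing MRP-1 efflux transporter; 100% = mean luminescence of untreated control wells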
# Lung fibro prol: antiproliferative effect on LL 47 fibroblasts – human, LL 47 cells, CellTiter-Glo luminescence, primary screen | LL 47 human lung fibroblast viability, ATP luminescence; stronger effect = lower value | viability, % at 10 µM | 85,000 tested, 1.1% active | AID 719, 2007;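 active = viability at or below 50% in the single dose screen; inactive = viability above 50%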;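 also: compound exposure lasted 72 h before the ATP readout; 100% = median luminescence of untreated cell-only wells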
#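 Material: human LL 47 lung fibroblast cells; quantity: 1,150 cells/well; medium: IMEM plus 15% FBS; doses: 0.1% DMSO in all compound wells; timing: overnight attachment after seeding, then 72 h compound exposure at 37 °C; detection: CellTiter-Glo luminescence; measure: % viability of median cell-only signal; controls: cell-only wells, no compound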
# The depositor's hits bear a star; . = not tested or not shown.
SMILES,HUVEC prolif 384,HCT116 bCat-KO,HCT116 PTEN-null,H69AR growth 86K,Lung fibro prol
CS(=O)(=O)c1ccc2nc(NC(=O)CCC(=O)c3cccs3)sc2c1,96,79,81,40*,100
O=[N+]([O-])c1cccnc1N1CCC(c2cc(-c3ccc(Cl)cc3Cl)n[nH]2)CC1,52,70,51,84,107
COc1ccc(C(=O)Nc2cccc(-c3nnc(-c4ccco4)o3)c2)cc1,47,54,41,24*,62
Cn1c(=O)c(NCCO)c2c3c(cccc31)C(=O)c1ccccc1-2,46,92,92,55,100
O=C(CSc1ccc(-c2ccc(Cl)cc2)nn1)Nc1ccc2c(c1)OCCO2,.,83,88,.,.
CCC/C=N/NC(=O)c1[nH]c2c([N+](=O)[O-])cccc2c1C,.,13,13,.,.
CN1CCN(C(=O)c2cc3nc(-c4ccccc4)cc(-c4ccccc4)n3n2)CC1,47,78,88,48,87
COc1ccc(OC(C)C(=O)N2CCc3ccccc3C2)cc1 (configuration not stated),74,32,33,25*,96
O=C(Nc1ncc(S(=O)(=O)c2ccc([N+](=O)[O-])cc2)s1)c1cccc2ccccc12,.,43,40,.,.
CN1/C(=C\C(=O)c2cccs2)C(C)(C)c2ccccc21,.,85,84,.,.
Cc1ccc(C(=O)CC(=O)c2cc(Cl)ccc2O)cc1,9.4*,66,64,5.2*,30*
O=C(O)c1ccccc1SC1CC(=O)N(c2ccccc2)C1=O (configuration not stated),.,97,104,.,.
Nc1nc(Nc2cccc3ccccc23)nc(C2CCCC2=O)n1 (configuration not stated),15*,77,60,0.8*,91
CC1(C)Cc2nc3sc4c(SCC(=O)NCc5ccccc5)ncnc4c3cc2CO1,50,12,.,0.7*,55
Cc1cccc(NC(=O)C2CCCN(S(=O)(=O)c3c(C)nn(C)c3C)C2)n1 (configuration not stated),96,78,82,38*,85
O=C(CSc1nnc(Cc2cccs2)n1C1CCCCC1)N1CCCc2ccccc21,71,73,64,34*,101
COc1cc2c(cc1NC(=O)c1cccnc1)oc1ccccc12,64,88,85,35*,84
Cc1sc(NC(=O)CSc2nnc(COc3ccc(Cl)cc3)n2C)c(C#N)c1C,60,77,85,31*,87
COCCN(C(=O)CCl)C(C(=O)NC1CCCCC1)c1ccccc1C (configuration not stated),.,5.2*,3.2*,.,.
O=C(CCCCCC(=O)N(CCO)CCO)N(CCO)CCO,96,98,101,26*,94
Cc1ccc(N(CC(=O)NCCSc2nc3ccccc3s2)S(=O)(=O)c2ccccc2)c(C)c1,.,57,45,.,.
CC1=C(C(=O)OCC(C)C)C(c2ccsc2)C2=C(CCCC2=O)N1 (configuration not stated),.,83,89,.,.
CCOc1ccc(Br)cc1S(=O)(=O)Nc1ccccc1N1CCOCC1,99,68,66,69,85
O=[N+]([O-])c1ccccc1SN(Cc1ccccc1)c1ccccn1,.,70,67,.,.
COCCCNC(=S)N(Cc1cccnc1)Cc1ccc(OC)c(OC)c1,.,96,100,.,.
SMILES,HUVEC prolif 384,HCT116 bCat-KO,HCT116 PTEN-null,H69AR growth 86K,Lung fibro prol
CCNc1ccc2noc3c2c1C(=O)c1ccccc1-3,69,33,46,18*,87
CCN1CCCC1CNC(=O)C1CCN(Cc2nc(-c3cccc(Br)c3)oc2C)CC1 (configuration not stated),18*,4.7*,6,52,29*
C=CCn1c(SCC(=O)Nc2ccc3c(c2)OCO3)nnc1-c1ccccc1O,92,91,106,93,97
O=C(NCc1ccccc1Cl)c1cccc(C(F)(F)F)c1,.,91,89,.,.
CCCCCCOC(=O)Nc1ccc(S(=O)(=O)Nc2cccc([N+](=O)[O-])c2)cc1,.,80,84,.,.
CC(C)Cn1c(C(C)C)nc([N+](=O)[O-])c1Sc1ccc(Cl)cn1,78,77,63,19*,55
CCOc1ccc2[nH]c(=O)c(CN(Cc3cccs3)Cc3nnnn3C(C)(C)C)cc2c1,69,33,23,7.3*,67
Cc1ccc(S(=O)(=O)NNC(=O)c2sc3nc(C)cc(C)c3c2-n2cccc2)cc1,.,95,100,.,.
Cc1nnc(NC(=O)c2ccc(S(=O)(=O)N3CCCCCC3)cc2)o1,86,56,78,59,98
Nc1cccc(Nc2nc(OC(C(F)(F)F)C(F)(F)F)nc(OC(C(F)(F)F)C(F)(F)F)n2)c1,44,6,2.4*,1.5*,63
CCOC(=O)c1cc2c(N)c(C(=O)c3cc(C#N)c(SC)nc3C)sc2nc1C,42,66,17,16*,.
Cn1c(=O)c(C(=O)CCl)c(N)n(CC2CC2)c1=O,.,80,89,.,.
CCOC(=O)N1CCN(C(=S)Nc2ccc(C)cc2)CC1,.,93,95,.,.
CCC(=O)NC(=S)Nc1ccc(NC(=O)c2ccc([N+](=O)[O-])cc2Cl)cc1,.,82,88,.,.
COc1cc(NC(=O)Cn2nc(C(F)(F)F)c3c2CCCC3)cc(OC)c1OC,96,81,79,83,99
CC1(C)CC(=O)c2cc(C(=O)NCc3ccco3)c(=O)n(-c3ccccc3)c2C1,78,92,91,30*,94
Fc1ccc(-c2cc(C(F)(F)F)nc(NCc3cccs3)n2)cc1,.,72,76,.,.
Cc1cc(C(C#N)c2cccc(Cl)c2)n2ncnc2n1 (configuration not stated),102,89,93,104,102
COc1nc(N=C(N)N)nc2ccc(C)cc12,.,57,59,.,.
CCCCCCc1cc2cc(C(N)=O)c(=N)oc2cc1O,68,84,58,2.0*,101
COc1ccc(-n2cc(-c3ccccc3)c3c(N4CCN(CCO)CC4)ncnc32)cc1,30*,33,18,58,74
CCCOC(=O)c1ccc(Oc2cn[nH]c2-c2ccc(OC)cc2O)cc1,8.5*,47,47,42,80
CCOc1nc(-c2ccccc2)ccc1-c1noc(-c2ccc(OC)c(OC)c2)n1,71,.,.,32*,99
COc1cc(OC)c(OC)cc1/C=N/Nc1ncnc2c1[nH]c1ccccc12,.,4.2*,5,.,.
Cc1c(CN(C)C(=O)c2sc3cc(Cl)ccc3c2Cl)cnn1C,21*,15,24,77,100
Nc1c(S(=O)(=O)c2ccccc2)c2nc3ccccc3nc2n1/N=C/c1cccc(O)c1,6.9*,9,3.6*,1.4*,100
